# Screening data from PubChem BioAssay.
# FLuc act counter: FLuc activators, initial screening, artefact control for FLuc-dependent activation tests, biochemical, ATPlite luminescence | Luciferin 4-monooxygenase (Photinus pyralis), P08659 | ATPlite luciferase biochemical, 10 min; 0 = ATP-free wells, 1 = DMSO control | activation factor at 10 µM | 200,000 tested, under 10 active | AID 1027, 2008;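 active = luciferase activation factor, scaled between plate controls, of at least 2 with compound at 10 µM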
# Target sequence (P08659 whole entry, looked up): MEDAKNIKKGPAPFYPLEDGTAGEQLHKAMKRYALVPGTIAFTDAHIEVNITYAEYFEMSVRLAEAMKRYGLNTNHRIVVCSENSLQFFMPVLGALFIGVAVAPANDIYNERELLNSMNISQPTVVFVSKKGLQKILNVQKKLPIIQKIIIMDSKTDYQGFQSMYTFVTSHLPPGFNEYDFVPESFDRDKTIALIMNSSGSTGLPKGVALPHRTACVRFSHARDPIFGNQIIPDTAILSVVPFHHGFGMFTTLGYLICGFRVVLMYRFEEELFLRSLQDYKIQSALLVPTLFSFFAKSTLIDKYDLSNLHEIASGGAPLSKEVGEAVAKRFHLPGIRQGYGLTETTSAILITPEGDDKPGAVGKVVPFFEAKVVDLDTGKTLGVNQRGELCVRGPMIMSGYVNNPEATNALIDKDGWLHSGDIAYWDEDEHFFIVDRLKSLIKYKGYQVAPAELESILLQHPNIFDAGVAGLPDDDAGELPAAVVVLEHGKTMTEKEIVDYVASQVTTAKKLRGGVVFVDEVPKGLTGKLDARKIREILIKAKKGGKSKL
#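 Material: luciferase plus luciferin reagent, cell-free. Medium: PBS buffer for ATP. Also added: ATP substrate, dispensed from a 10.24 µM working solution in PBS. Doses: test compounds dosed from 2 mM stocks in 100% DMSO. Incubation: 10 min post-reagent at room temperature. Technique: light output (luminescence). Read-out basis: luminescence gain marking luciferase activators.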
# STAT1 activator: STAT1 signaling activators, primary screen, cell-based, HTS, luciferase reporter; activation (% of control), % at 5.5 µM; NIH 3T3 STAT1-luciferase reporter, IFN-gamma, luminescence; 100% = IFN-gamma alone, no compound; 200,000 compounds, 2.6% hits;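 active = activation above the screen-wide mean activation plus 3 SD, cut at about 130% in these data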;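 note: raw ratio to IFN-gamma control signal so 100% means no change and 0% no light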
# NF-kB neuron act: activators of NF-kB expression in neurons, primary screen, cell-based, HTS | human neuronal cells, NF-kB reporter expression; hits give high values | 190,000 compounds, 1.6% hits | fold change at 12.5 µM; in the data active = fold change above about 3.3
# APP 5'UTR act: activators of APP 5'UTR luciferase reporter, primary screen, SH-SY5Y cells; SH-SY5Y APP 5'UTR luciferase reporter, luminescence; zero percent = DMSO vehicle wells; activation, % at 2 µM; 190,000 compounds, 1% hits; AID 1276, 2008;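 active = activation above a set limit, based on mean plus 3 SD of controls, cut at about 140% in these data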
# FLuc inh counter: firefly luciferase enzyme inhibitors, primary screen, artefact control for luciferase-based inhibitor screens, biochemical, luminescence, ATPLite. Luciferin 4-monooxygenase (Photinus pyralis), P08659. 10 min. inhibition, % at 10 µM. 200,000 compounds, 1.5% hits. AID 1006, 2008;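 active = inhibition above about 50% when tested at 10 µM, limit read from the data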
# APP 5UTR inh: inhibitors of APP translation via 5'UTR reporter, primary screen, APP 5'UTR luciferase, SH-SY5Y cells. SH-SY5Y APP 5'UTR-luciferase reporter, luminescence. inhibition, % at 2 µM. 190,000 compounds, 0.82% hits. AID 1285, 2008;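 active = inhibition above a set limit, derived from the sample mean plus 3 SD, cut at about 45% in these data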
# Numbers without * were called inactive; . = no result shown. In the library only some 4.8% were active in any assay of this set; here they are far more common.
SMILES,FLuc act counter,STAT1 activator,NF-kB neuron act,APP 5'UTR act,FLuc inh counter,APP 5UTR inh
Fc1ccc(Nc2ccc3ccccc3n2)c(F)c1,0.3,58,11*,200*,70*,-200
Cc1nc(N)nc(N)c1/C=C/C(C)(C)c1ccc(Cl)cc1,1,65,0.56,-70,-1,70*
CCNc1nc(NC(C)C)nc(Oc2ccc(OCCOc3ccc(C)cc3)nn2)n1,1,100,1.2,2,-4,-2
CC(C)(C)NC(=O)CSc1nc(-c2ccc(F)cc2)cs1,0.4,141*,4.7*,77,55*,-77
Cc1ccc(S(=O)(=O)/N=C(/NC(=S)Nc2ccccc2)c2ccccc2)cc1,0.9,150*,6*,144*,8,-144
CCCCCN1C=CC(=C2C(=O)c3ccccc3C2=O)C=C1,0,12,.,-54,97*,54*
O=C1CCC(=O)N1c1nc2nc(-c3ccccc3)cc(=O)n2[nH]1,1.1,100,1.1,2,-6,-2
COC(=O)N/N=C/c1cccc(OCCSc2ccc(Cl)cc2)c1,1,97,1.2,26,-2,-26
CC(=O)Nc1nc2ccc(NC(=O)c3ccco3)cc2s1,0.9,126,2,-4,10,4
CC(C)CN1C(=O)C(=Nc2cccnc2)c2ccccc21,1.1,104,1.1,4,-8,-4
CC(C)(C)C1=CC(=Nc2ccccc2N)C=C(C(C)(C)C)C1=O,1.1,93,0.92,0,-9,0
O=C(Oc1nsnc1N1CCOCC1)c1ccccc1,1,99,1.2,-53,-3,53*
COc1cc(/C=C(/C(=O)c2cccs2)c2nc3ccccc3[nH]2)ccc1O,0.6,96,4.5*,43,35,-42
CCn1c(-c2ccccc2)csc1=Nc1ccc(S(=O)(=O)O)cc1,0.5,99,0.88,2,54*,-2
Cc1ccc(NC(=O)c2cnccn2)cc1,0.7,134*,2.1,43,26,-43
COc1ccc(/C=N/NC(=O)CCn2c3ccccc3c3ccccc32)cc1O,1.1,107,1.4,-87,-6,87*
O=C(/C=C/c1cccc([N+](=O)[O-])c1)OCC(=O)c1ccccc1,1.1,103,1.4,7,-6,-7
Cc1ccc(/C=C/C2=NN(C)C(=O)CC2)cc1,0.2,123,4.5*,153*,78*,-153
O=C(CCc1nnc(CCCCc2ccccc2)o1)NCCN1CCCCC1=O,1.1,97,1.3,3,-6,-3
Cc1cc(C)n(-c2ccc(Cl)c(C(=O)Nc3cc(C(F)(F)F)ccc3Cl)n2)n1,1.1,97,1.2,-2,-6,2
Cc1nc(N2CCc3ccccc32)[nH]c(=O)c1CCC(C)C,.,95,.,13,.,-13
CC(C)c1cccc(C(C)C)c1NC(=O)Cn1c(=O)cnc2ccccc21,1,93,1.2,2,-2,-2
COc1ccc(C)cc1NC(=O)NCc1ccc(F)cc1,0.4,106,0.89,1,58*,-1
CCN(c1ccccc1)S(=O)(=O)c1ccc(Cl)c(NC(=O)CSc2nnc(C)s2)c1,1.1,83,0.77,-1,-6,1
Brc1ccc(-c2ncc(-c3ccccc3)cn2)cc1,0.7,139*,5.7*,31,32,-31
SMILES,FLuc act counter,STAT1 activator,NF-kB neuron act,APP 5'UTR act,FLuc inh counter,APP 5UTR inh
CC(=O)OCC(=O)N1N=C(c2ccc3ccccc3c2)CC1c1ccccc1 (stereo not given),1,139*,1.5,55,1,-55
Cc1cc(N2C(=O)C=CC2=O)c([N+](=O)[O-])cc1C,0.9,95,1.1,-62,12,62*
O=C(CSc1nccn1-c1ncc(C(F)(F)F)cc1Cl)c1ccc(Cl)cc1,1,133*,0.67,-12,-1,12
Cc1cc(C)nc(-n2nc(C)c(C3(O)C(=O)Nc4ccccc43)c2N)n1 (stereo not given),1,97,0.97,4,1,-4
COc1ccc(C(=O)NCCC2=CCCCC2)cc1,0.5,138*,3.4*,154*,50*,-154
CCOc1ccc(C(C(=O)NC2CCCC2)N(CCCO)C(=O)c2ccc(-c3ccccc3)[nH]2)cc1 (stereo not given),1,109,0.73,0,-3,0
COc1nc(-c2ccccc2)ccc1-c1noc(-c2cccs2)n1,.,106,.,33,.,-33
c1ccc(COc2ccc(OCCCn3cncn3)cc2)cc1,0.5,114,5.3*,136*,46,-136
O=C(COC(=O)CNC(=O)c1ccccc1)Nc1ccc(Cl)cc1C(F)(F)F,1,94,1.1,-12,-4,12
Cc1cccc(-c2cc3nc(C)cc(C)n3n2)c1,0.8,150*,5.9*,142*,20,-142
O=C(c1ccco1)N1CCN(c2ccc(Cl)cc2)CC1,1,134*,2.8,67,4,-67
CSc1ccc(Cl)c(C(=O)OCC(=O)NC2CC2)c1,1.1,106,1.2,3,-5,-2
Cc1cccc(C(=O)NC2=NCCS2)c1,0.5,112,3.3*,139*,54*,-139
Cc1ccc2[nH]cc(C(=O)NCc3cccs3)c(=O)c2c1,1,91,0.74,-8,1,8
CCOC(=O)N1CCN(C(=O)CCSc2ccccc2)CC1,1,134*,1.8,75,-3,-75
O=C(Nc1cccc([N+](=O)[O-])c1)C(=O)N1CCCCC1,1,132*,2.4,69,-1,-69
COc1ccc(Br)cc1S(=O)(=O)NCCCN1CCOCC1,1.1,95,0.9,-12,-7,12
NNC(=O)c1cc(Br)cs1,1.1,107,1,3,-9,-3
Nc1ccccc1C(=O)/C=C/c1ccc2c(c1)OCO2,0.4,110,7.2*,129,62*,-129
O=C(Cn1ncc(Cl)c(Cl)c1=O)c1ccc(Cl)cc1,1,88,1.1,-81,-1,81*
CCc1nnc(NC(=O)c2csc3c2CCC(C)C3)s1 (stereo not given),1.1,97,1.1,145*,-5,-145
Cc1cccc(-c2noc(Cc3ccccc3)n2)c1,0.9,135*,2.1,42,6,-42
O=C(COc1ccccc1C(=O)c1cnn(-c2ccccc2)c1)Nc1ccccc1,0.3,120,1.4,31,74*,-31
